Test results as given in ChEMBL document CHEMBL2021842, “COMPARE analysis of the toxicity of an iminoquinone derivative of the imidazo[5,4-f]benzimidazoles with NAD(P)H:quinone oxidoreductase 1 (NQO1) activity and computational docking of quinones as NQO1 substrates” (Bioorg Med Chem, 2012).

Legend:
Format in all cases: functional
HL-60(TB) = assay: Growth inhibition of human HL-60(TB) cells
In short: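 NCI DTP NCI-60 screen, second stage: five-dose testing across 60 human tumour cell lines from nine tissue types. GI50 is the concentration that inhibits cell growth by 50%, obtained for each cell line.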

EKVX = assay: Growth inhibition of human EKVX cells
In short: (§1)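 NCI DTP 60-cell-line screen, second stage: five-dose testing across the human tumour panel. GI₅₀ taken as the concentration needed to inhibit cell growth by 50% in each cell line.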

OVCAR-5 = assay: Growth inhibition of human OVCAR5 cells
In short: (§2)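 Part of the NCI DTP 60-cell-line panel. After the single-dose stage, cells were tested at five doses. Read-out is the GI50, the concentration giving 50% inhibition of cell growth, derived for each cell line.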

BT-549 [1] = assay: Growth inhibition of human BT549 cells; in short: as §1
MDA-MB-468 = assay: Growth inhibition of human MDA-MB-468 cells; in short: as §2
K562 = assay: Growth inhibition of human K562 cells; in short: as §1
MDA-MB-231 = assay: Growth inhibition of human MDA-MB-231 cells; in short: as §2
DU-145 = assay: Growth inhibition of human DU145 cells; in short: as §1
A498 = assay: Growth inhibition of human A498 cells; in short: as §1
KM12 = assay: Growth inhibition of human KM12 cells; in short: as §1
NCI-H226 = assay: Growth inhibition of human NCI-H226 cells; in short: as §2
CAKI-1 = assay: Growth inhibition of human Caki1 cells; in short: as §1
U-251 = assay: Growth inhibition of human U251 cells
In short: (§3)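 This is the second, five-dose stage of the NCI DTP 60-cell-line screen. GI50 is the concentration that inhibits cell growth by 50%, derived for each cell line.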

LOX IMVI = assay: Growth inhibition of human LOXIMVI cells; in short: as §1
SF-268 = assay: Growth inhibition of human SF268 cells; in short: as §2
SW-620 = assay: Growth inhibition of human SW620 cells; in short: as §3
SK-MEL-28 = assay: Growth inhibition of human SK-MEL-28 cells; in short: as §2
SK-OV-3 = assay: Growth inhibition of human SKOV3 cells; in short: as §2
SR = assay: Growth inhibition of human SR cells; in short: as §3
UACC-257 = assay: Growth inhibition of human UACC257 cells; in short: as §3
ACHN = assay: Growth inhibition of human ACHN cells; in short: as §1
RXF 393 = assay: Growth inhibition of human RXF393 cells; in short: as §2
COLO 205 = assay: Growth inhibition of human COLO205 cells; in short: as §1
BT-549 [2] = assay: Growth inhibition of human BT549 cells assessed as cell growth at 10 uM relative to untreated control; conditions: read-out: Activity
In short: (§4)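 NCI DTP 60-cell-line screen, first stage: a single 10 µM dose of compound given to the human tumour panel. Result reported as percent growth relative to control, on a mean growth graph.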

NCI-H522 = assay: Growth inhibition of human NCI-H522 cells; in short: as §2
HCT-15 = assay: Growth inhibition of human HCT15 cells; in short: as §1
NCI/ADR-RES = assay: Growth inhibition of human NCI/ADR-RES cells; in short: as §2
MCF7 = assay: Growth inhibition of human MCF7 cells; in short: as §2
786-0 = assay: Growth inhibition of human 786-0 cells; in short: as §1
TK-10 = assay: Growth inhibition of human TK10 cells; in short: as §3
IGROV-1 = assay: Growth inhibition of human IGROV1 cells assessed as cell growth at 10 uM relative to untreated control; conditions: read-out: Activity; in short: as §4

N=C1c2nc3n(c2C(=O)c2nc4n(c21)CCCC4)CCCC3
GI50 (HL-60(TB)): 23.4 µM
GI50 (EKVX): 25.1 µM
GI50 (OVCAR-5): 2.63 µM
GI50 (BT-549 [1]): 2.04 µM
GI50 (MDA-MB-468): 14.8 µM
GI50 (K562): 20.4 µM
GI50 (MDA-MB-231): 39.8 µM
GI50 (DU-145): 1.41 µM
GI50 (A498): 6.03 µM
GI50 (KM12): 13.2 µM
GI50 (NCI-H226): 1.74 µM
GI50 (CAKI-1): 15.5 µM
GI50 (U-251): 10 µM
GI50 (LOX IMVI): 0.562 µM
GI50 (SF-268): 8.51 µM
GI50 (SW-620): 3.72 µM
GI50 (SK-MEL-28): 2.09 µM
GI50 (SK-OV-3): 33.1 µM
GI50 (SR): 8.51 µM
GI50 (UACC-257): 1.95 µM
GI50 (ACHN): 30.9 µM
GI50 (RXF 393): 16.6 µM
GI50 (COLO 205): 1.86 µM
growth at 10 µM (BT-549 [2]): -37.2%
GI50 (NCI-H522): 4.57 µM
GI50 (HCT-15): 2.63 µM
GI50 (NCI/ADR-RES): 35.5 µM
GI50 (MCF7): 1.86 µM
GI50 (786-0): 44.7 µM
GI50 (TK-10): 70.8 µM

O=C1c2nc3n(c2C(=O)c2nc4n(c21)CCCC4)CCCC3
growth at 10 µM (IGROV-1): 107%
